# Measured values collected from several papers.
# Compare with care: the assays were run in different laboratories.
# Target: Alpha-glucosidase MAL12 (MAL12, Saccharomyces cerevisiae S288c, UniProt P53341)
# Read-out: enzyme activity
# Mode: inhibitor
SMILES,test,setting,IC50 [µM]
COc1cc(O)c2c(c1)oc(=O)c1c3cc(O)c(O)cc3oc21,absorbance,,39.1
CCCCCCCCCCCCCC(=O)OCC(C)(C)CC1=C(O)C(=O)c2ccccc2C1=O,,,5.3
CC1(C)CC(=O)C2=C(C1)n1c(=O)c3ccccc3c(=O)n1C2c1cn(-c2ccccc2)nc1-c1ccc(Cl)cc1 (stereo not drawn),absorbance,,209
Cc1ccc(-c2nc3ncnn3c(-c3ccc(Cl)cc3)c2N)cc1,absorbance,,54.6
CC1(C)CC(=O)C2=C(C1)n1c(=O)c3ccccc3c(=O)n1C2c1cn(-c2ccccc2)nc1-c1ccc([N+](=O)[O-])cc1 (stereo not drawn),absorbance,,285
C[C@H]1CN(C(=O)Nc2ccc(C(F)(F)F)cc2)CCN1c1ccnc(Nc2ccc(C(F)(F)F)cc2)n1,absorbance,pH 6.9,2.63
Cc1ccc(-c2nc3ncnn3c(-c3ccc(Br)cc3)c2N)cc1,absorbance,,68.7
C[C@H]1CN(C(=O)Nc2ccc(C(F)(F)F)cc2)CCN1c1ccnc(Nc2cccc([N+](=O)[O-])c2)n1,absorbance,pH 6.9,1.03
CCCCCCCCCCCC(=O)OCC(C)(C)CC1=C(O)C(=O)c2ccccc2C1=O,,,2.6
C[C@H]1CN(C(=O)Nc2ccc(C(F)(F)F)cc2)CCN1c1ccnc(Nc2ccc(F)cc2)n1,absorbance,pH 6.9,1.82
CC1(C)CC(=O)C2=C(C1)n1c(=O)c3ccccc3c(=O)n1C2c1cn(-c2ccccc2)nc1-c1ccccc1 (stereo not drawn),absorbance,,74.2
C[C@H]1CN(C(=O)Nc2ccc(C(F)(F)F)cc2)CCN1c1ccnc(Nc2ccccc2O)n1,absorbance,pH 6.9,5.13
COc1ccc(-c2nn(-c3ccccc3)cc2C2C3=C(CC(C)(C)CC3=O)n3c(=O)c4ccccc4c(=O)n32)cc1 (stereo not drawn),absorbance,,229
COc1ccc(-c2c(N)c(-c3ccc(C)cc3)nc3ncnn23)cc1,absorbance,,89.3
C[C@@H]1CN(C(=O)Nc2ccc(C(F)(F)F)cc2)CCN1c1ccnc(Nc2ccc(Cl)c(O)c2)n1,absorbance,pH 6.9,2.08
